Series [1] in a line: Cmax in Beagle dog at 5 mg/kg, po. The format is ADME, organism-based, Canis lupus familiaris. The arrangement: dose 5 mg/kg, route oral. The conditions noted are these: in vivo. Summed up:
(§1)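 Overnight-fasted animals dosed po in 0.5% methocel or iv in 60% PEG 200; plasma from serial blood samples stored at -10 °C, protein-precipitated with equal volume acetonitrile/0.1% formic acid, analysed by LC/MS/MS with internal standard against spiked blank-plasma standards; Cmax from po data, half-life from iv data.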

Series [2] is described as follows: Half life in Sprague-Dawley rat at 5 mg/kg, iv. The format is ADME, organism-based. The arrangement: dose 5 mg/kg, route intravenous. The conditions noted are these: in vivo. Summed up: as §1
Series [3] can be described thus: Plasma clearance in Sprague-Dawley rat at 20 mg/kg, po and 5 mg/kg, iv. The format is ADME, organism-based. Summed up: as §1
Series [4] deals with Prostaglandin E2 receptor EP4 subtype (Homo sapiens, UniProt P35408). Description: Displacement of [3H]PGE2 from human EP4 receptor expressed in HEK293-EBNA cells by scintillation counting. The format is cell-based. Summed up: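 Radioligand binding on membranes from HEK 293(EBNA) clonal lines overexpressing each prostanoid receptor, using the respective 3H-prostaglandin or thromboxane ligand; EP4 binding also run with 10% human serum; Ki as means of at least three experiments (rEP2, rEP3 n = 1).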
Prostaglandin E2 receptor EP4 subtype, sequence (P35408 whole entry): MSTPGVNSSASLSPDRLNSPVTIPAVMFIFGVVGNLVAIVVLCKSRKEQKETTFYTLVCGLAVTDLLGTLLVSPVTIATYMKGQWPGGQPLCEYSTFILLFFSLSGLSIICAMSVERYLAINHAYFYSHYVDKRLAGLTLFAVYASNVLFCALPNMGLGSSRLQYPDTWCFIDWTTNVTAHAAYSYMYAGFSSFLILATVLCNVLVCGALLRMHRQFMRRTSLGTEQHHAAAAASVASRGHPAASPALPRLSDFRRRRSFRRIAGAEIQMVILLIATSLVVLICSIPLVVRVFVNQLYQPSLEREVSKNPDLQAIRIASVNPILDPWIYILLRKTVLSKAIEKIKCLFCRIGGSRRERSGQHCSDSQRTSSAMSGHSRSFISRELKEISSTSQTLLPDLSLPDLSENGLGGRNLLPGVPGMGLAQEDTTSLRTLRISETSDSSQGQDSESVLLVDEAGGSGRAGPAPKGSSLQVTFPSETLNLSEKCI
(In general: Loss of bound radioactivity is the signal in a displacement assay; it reports binding, not function.)

A short description of series [5]: Oral bioavailability in Sprague-Dawley rat at 20 mg/kg. The format is ADME, organism-based. The conditions noted are these: in vivo. Summed up: as §1
The next series is filed under the species Rattus norvegicus. Description: Analgesic activity against complete Freund's adjuvant-induced Sprague-Dawley rat inflammatory pain assessed as inhibition of chronic paw swelling. The format is functional. Summed up:
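Adjuvant-induced arthritis in rats: CFA injected into primary paw on day 0; oral dosing in 0.5% methocel once daily for 9 days starting day 9; secondary paw swelling measured; plasma levels taken 24 h after final dose; n = 7/group; 1-way ANOVA/Dunnett's vs vehicle.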

As for `Cc1sc(C)c(C(=O)NC2(c3ccc(C(=O)O)cc3)CC2)c1Cc1ccc(C(F)(F)F)cc1`, the highest level in series [1] (Cmax) was 3.3 µM. In series [2], this compound gave a half-life of 4.5 h. The compound also yielded a clearance in series [3] of 9.2 mL/min/kg. In series [4], the Ki came to 560 pM. In series [5], this compound had a bioavailability of 29%. For the same compound, in the series filed under Rattus norvegicus, the Activity entry was “Dose-dependent effect” and the ED50 worked out at 0.02 mg/kg.

The Cmax is the peak of the concentration-time curve. By half-life is commonly meant how long it takes for the measured level to halve. Lower therefore signals rapid decline. One may read the Ki as a measure of affinity in units of concentration, obtained from inhibition or displacement. What is called bioavailability is dose-corrected exposure relative to a reference, in per cent. Low readings indicate poor availability, high ones good availability. One may read the ED50 as the midpoint of the dose-response relation.
